Twelve compounds from ChEMBL document CHEMBL1806392, “Phytochemical studies on Stemona aphylla: isolation of a new stemofoline alkaloid and six new stemofurans” (2011) can be followed below.

≈ marks a conversion by molar mass, not a printed value.

The test system of experiment [1] is Klebsiella pneumoniae. The experiment is described as follows: Antibacterial activity against Klebsiella pneumoniae by broth dilution method. It is filed as functional. An outline of the steps: (§1)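 Broth dilution MIC determination against the bacterium, reported in µg/mL. Gentamicin served as the positive control.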
In experiment [2] the test system is Streptococcus pyogenes. Description: Antibacterial activity against Streptococcus pyogenes by broth dilution method. In kind it is functional. An outline of the steps: as §1
Experiment [3] relates to Candida albicans. The experiment is described as follows: Antifungal activity against Candida albicans by broth dilution method. It is filed as functional. An outline of the steps:
(§2)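 Antifungal MIC determined by broth dilution, reported in µg/mL. Amphotericin B served as the positive control.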
For orientation: Broth dilution looks for growth in wells or tubes with falling amounts of substance.

Experiment [4] concerns Cryptococcus neoformans. Description: Antifungal activity against Cryptococcus neoformans by broth dilution method. It is filed as functional. The procedure, abridged: as §2
The test system of experiment [5] is Staphylococcus aureus. Description: Antibacterial activity against methicillin-resistant Staphylococcus aureus by broth dilution method. In kind it is functional. An outline of the steps:
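Broth dilution giving an MIC in µg/mL, with gentamicin as the antibacterial positive control. The same series covered E. coli, K. pneumoniae, S. aureus, S. pyogenes and two fungi.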

In experiment [6] the test system is Staphylococcus aureus. Description: Antibacterial activity against Staphylococcus aureus by broth dilution method. In kind it is functional. The procedure, abridged:
as §1

The test system of experiment [7] is Escherichia coli. The experiment is described as follows: Antibacterial activity against Escherichia coli by broth dilution method. It is filed as functional. An outline of the steps: as §1
In experiment [8] the target is Acetylcholinesterase (Homo sapiens) (UniProt P22303).
Acetylcholinesterase (Homo sapiens), sequence (P22303 whole entry): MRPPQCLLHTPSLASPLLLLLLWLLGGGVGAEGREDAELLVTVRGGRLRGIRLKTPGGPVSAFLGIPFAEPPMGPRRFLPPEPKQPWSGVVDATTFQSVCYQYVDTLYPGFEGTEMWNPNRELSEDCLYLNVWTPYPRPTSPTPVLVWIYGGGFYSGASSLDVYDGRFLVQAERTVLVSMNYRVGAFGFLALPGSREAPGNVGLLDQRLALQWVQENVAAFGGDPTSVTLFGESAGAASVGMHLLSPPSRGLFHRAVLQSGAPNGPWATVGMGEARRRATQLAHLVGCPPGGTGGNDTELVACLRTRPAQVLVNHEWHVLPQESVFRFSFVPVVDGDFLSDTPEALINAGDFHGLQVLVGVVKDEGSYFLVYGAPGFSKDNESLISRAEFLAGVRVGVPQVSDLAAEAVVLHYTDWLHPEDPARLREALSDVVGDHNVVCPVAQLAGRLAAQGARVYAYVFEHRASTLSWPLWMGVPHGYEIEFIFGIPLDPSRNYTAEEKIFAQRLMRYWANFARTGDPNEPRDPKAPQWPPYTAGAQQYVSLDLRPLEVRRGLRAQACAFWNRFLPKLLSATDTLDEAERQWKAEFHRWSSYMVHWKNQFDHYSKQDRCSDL

Regarding `COc1cc(-c2cc3c(O)cccc3o2)c(C)c(OC)c1C` [STEMOFURAN J], the MIC in experiment [1] stood at 62.5 µg/mL (≈ 209 µM); in experiment [2] it was 62.5 µg/mL (≈ 209 µM); in experiment [3], 31.3 µg/mL (≈ 105 µM); in experiment [4] it was 7.8 µg/mL (≈ 26.1 µM); in experiment [5], 15.6 µg/mL (≈ 52.3 µM); in experiment [6], 62.5 µg/mL (≈ 209 µM). Further, the MIC in experiment [7] was 62.5 µg/mL (≈ 209 µM).

`CC/C=C/[C@@]12[C@@H]3C[C@H]4[C@H]5[C@H](C)/C(=C6/OC(=O)C(C)=C6OC)O[C@]5(O3)[C@@H]1CCN42` showed an MIC in experiment [8] of 5 ng.

For `COc1cc(-c2cc3c(O)cccc3o2)c(C)c(O)c1C` [STEMOFURAN E], the MIC was found to be 62.5 µg/mL (≈ 220 µM) in experiment [1]; 31.3 µg/mL (≈ 110 µM) in experiment [3]; 7.8 µg/mL (≈ 27.4 µM) in experiment [4]; 15.6 µg/mL (≈ 54.9 µM) in experiment [5]; 62.5 µg/mL (≈ 220 µM) in experiment [6]; 62.5 µg/mL (≈ 220 µM) in experiment [7].

In the case of `CC[C@H](O)C[C@@]12[C@@H]3C[C@H]4[C@H]5[C@H](C)/C(=C6/OC(=O)C(C)=C6OC)O[C@]5(O3)[C@@H]1CCN42`, in experiment [8], the MIC amounted to 10 ng.

`COc1cc(O)c(C)c(-c2cc3c(O)cc(OC)cc3o2)c1` [STEMOFURAN M]: the MIC in experiment [1] is 62.5 µg/mL (≈ 208 µM); in experiment [2], 62.5 µg/mL (≈ 208 µM); in experiment [3], 31.3 µg/mL (≈ 104 µM); in experiment [4], 31.3 µg/mL (≈ 104 µM); in experiment [5] it was 31.3 µg/mL (≈ 104 µM); in experiment [6] it was 31.3 µg/mL (≈ 104 µM). Further, the MIC in experiment [7] stood at 125 µg/mL (≈ 416 µM).

`C[C@@H]1[C@H](O)[C@@H](C)/C=C/C=C/C=C/C=C/C=C/C=C/C=C/[C@H](O[C@@H]2O[C@H](C)[C@@H](O)[C@H](N)[C@@H]2O)C[C@@H]2O[C@](O)(C[C@@H](O)C[C@@H](O)[C@H](O)CC[C@@H](O)C[C@@H](O)CC(=O)O[C@H]1C)C[C@H](O)[C@H]2C(=O)O` [AMPHOTERICIN B]: the MIC in experiment [3] worked out at 15.6 µg/mL (≈ 16.9 µM); in experiment [4], 3.9 µg/mL (≈ 4.22 µM).

With `COc1cc(OC)c(C)c(-c2cc3c(O)cc(OC)cc3o2)c1` [STEMOFURAN P], the MIC in experiment [1] worked out at 125 µg/mL (≈ 398 µM); in experiment [3], 15.6 µg/mL (≈ 49.6 µM); in experiment [4] it was 7.8 µg/mL (≈ 24.8 µM); in experiment [5], 62.5 µg/mL (≈ 199 µM); in experiment [6], 31.3 µg/mL (≈ 99.6 µM); in experiment [7] it was 62.5 µg/mL (≈ 199 µM).

`CC[C@H](O)C[C@@]12[C@@H]3C[C@H]4[C@H]5[C@H](C)[C@@H]([C@@H]6OC(=O)C(C)=C6OC)O[C@]5(O3)[C@@H]1CCN42` had an MIC in experiment [8] of 100 ng.

For `CC[C@H](O)C[C@@]12[C@@H]3C[C@H]4[C@H]5[C@H](C)/C(=C6\OC(=O)C(C)=C6OC)O[C@]5(O3)[C@@H]1CCN42`, the MIC in experiment [8] was determined as 10 ng.

Regarding GENTAMICIN, the MIC in experiment [1] was 11.3 µg/mL; in experiment [2], 5.6 µg/mL; in experiment [5] it was 45 µg/mL; in experiment [6], 22.5 µg/mL; in experiment [7] it was 11.3 µg/mL.

The compound `CCCC[C@@]12C3CCN1[C@H]1C[C@H]2O[C@@]32O/C(=C3\OC(=O)C(C)=C3OC)[C@@H](C)[C@H]12` gave an MIC in experiment [8] of 10 ng.

The compound `CC[C@H](O)C[C@@]12[C@@H]3C[C@H]4[C@H]5[C@H](C)[C@@H]([C@H]6OC(=O)C(C)=C6OC)O[C@]5(O3)[C@@H]1CCN42` showed an MIC in experiment [8] of 50 ng.
